NS3 helicase inh = inhibitors of HCV NS3 helicase, primary screen, biochemical, Cy5 molecular beacon fluorescence. inhibition, % at 10.9 µM. Hepatitis C virus NS3 helicase. 290,000 compounds, 0.56% hits. NS3 helicase DNA unwinding;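 active means inhibition above the mean of all tested compounds plus 3 SD, set per campaign, cut at about 35% in these data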
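test system = hepatitis C virus NS3 helicase domain fragment enzyme | reagent = annealed dual-labelled DNA beacon duplex, ATP-started | times = 1 h at 25 °C | detection = Cy5 fluorescence, 0 and 60 min reads | read-out basis = percent inhibition from t60/t0 fluorescence ratio | control set = DMSO and thioflavine S | replication = one well per compound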
core dimer inh = inhibitors of HCV core protein dimerization, primary screen, biochemical, TR-FRET, high-throughput; TR-FRET GST/Flag-core106 dimerization, 1536-well; inhibition, % at 5 µM; 300,000 compounds, 0.33% hits;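 active means inhibition above the mean of all tested compounds plus 3 SD, set per screening campaign, cut at about 45% in these data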
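System – GST-tagged and Flag-tagged HCV core protein residues 1-106 · Repeats – one well for each compound · Technique – TR-FRET 671 and 617 nm emission · Doses – one concentration, 5 µM, in 0.5% DMSO · Times – 4 h, 22.5 °C incubation · Also added – Eu donor and XL665 acceptor anti-tag antibodies · Measure – percent inhibition of core106 dimerization signal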
TbMetRS inhib = T. brucei MetRS inhibitors, primary screen, biochemical, luminescence | methionyl-tRNA synthetase (Trypanosoma brucei brucei) | purified T. brucei MetRS, ATP depletion, Kinase-Glo luminescence | inhibition, % at 11.9 µM | 360,000 compounds, 0.4% hits | AID 624268, 2012;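 active means inhibition above a per-plate cutoff of the control wells' mean inhibition plus 3 SD, cut at about 5.5% in these data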
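technique = Kinase-Glo luminescence, ATP depletion format | system = purified MetRS (methionyl-tRNA synthetase) enzyme from Trypanosoma brucei | timing = 15 min preincubation, 2 h reaction, all 25 °C | evaluation = percent inhibition versus plate control medians | dosing = single dose, 11.9 µM final nominal, 0.9% final DMSO | also added = substrates ATP, L-methionine and bulk Escherichia coli tRNA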
Hep lipid drop = inhibitors of hepatocyte lipid droplet formation, primary screen, imaging, high-throughput imaging, BODIPY stain; AML12 mouse hepatocytes, oleate lipid droplets; inhibition, % at 6.5 µM; 240,000 compounds, 0.4% hits; AID 1656, 2009;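 active means lipid droplet intensity inhibited by at least 50%, with more than 500 cells counted; inconclusive means wells with under 300 cells, treated as cytotoxic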
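Assay system: AML12 mouse liver cells | Compound dosing: One dose, 6.5 µM compound | Read-out basis: Droplet intensity reduction, % inhibition | Measured by: Fluorescence imaging, 20x objective, two fields per well | Schedule: Overnight treatment with compound plus oleate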
Lipid drop inh = hepatocyte lipid droplet accumulation inhibitors, confirmation, imaging, AML12 mouse hepatocytes, single concentration, high-content | BODIPY lipid droplet imaging; droplets induced with 100 µM oleic acid | shares compounds with Hep lipid drop | inhibition, % at 5.2 µM | 870 compounds, 65% hits;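 active means inhibition of lipid droplet metric at least 50%, with more than 300 cells in each of four replicates; inconclusive means wells under 300 cells, flagged as toxic or low count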
AML12 tox img = AML12 hepatocyte cytotoxicity, counter-screen for hepatic lipid droplet formation project, imaging, DAPI nuclear morphology imaging. z-score at 5 µM. AML12 mouse hepatocytes; active compounds read high; cells fed 100 µM oleate overnight. shares compounds with Hep lipid drop. 870 compounds, 3% hits; in the data active means z-score above about 6.3;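 further: compound exposure lasted overnight at 37 °C before fixation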
AML12 tox conf = AML12 hepatocyte cytotoxicity, confirmation, cytotoxicity control for hepatic lipid droplet formation project, cell-based, single concentration; shares compounds with Hep lipid drop; AML12 mouse hepatocyte viability, ATP luminescence; cells loaded with 100 µM oleic acid; cytotoxicity, % at 50 µM; 530 tested, under 10 active; AID 463219, 2010;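 active means cytotoxicity above 50% in each of four replicates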;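 further: compound exposure lasted overnight at 37 °C before the ATP read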
Each line names hits and unclear results; the compound was inactive in the other large screens (follow-up assays come after a bar, where shown). The list is not random: actives were taken first. Their share in the collection is about 1.3%.

O=[N+]([O-])c1c(Cl)c(Cl)c(Cl)c(Cl)c1Cl	none (no result: NS3 helicase inh, core dimer inh, Hep lipid drop)
CCOC(=O)CNC(=O)N1Cc2cc(-c3cccc(F)c3)ccc2-n2nncc2C1	none (no result: NS3 helicase inh, core dimer inh, Hep lipid drop)
C=C(CO)CC1CC(O)[C@]2(C)OC3CC4OC5C[C@]6(C)O[C@]7(C)CCC8OC9C[C@]%10(C)OC%11C(C)=CC(=O)OC%11CC%10OC9C[C@@H](C)C8OC7CC6O[C@]5(C)C/C=C\C4OC3CC2O1 (some centres undefined)	none
C=CCOc1ccc(CC2C(=O)N(C)C(=O)N(C)C2=O)cc1	core dimer inh 85
CCOc1cccc(N2C(=O)/C(=C/c3ccco3)C(=O)NC2=S)c1	core dimer inh 61
C=C(C=O)CC1CC(O)[C@]2(C)OC3CC4OC5C[C@]6(C)O[C@]7(C)CCC8OC9C[C@]%10(C)OC%11C(C)=CC(=O)OC%11CC%10OC9C[C@@H](C)C8OC7CC6O[C@]5(C)CC5OC5C4OC3CC2O1 (some centres undefined)	core dimer inh 49, Hep lipid drop inconclusive
CC(C)OCCCNC(=O)c1c(N)n(CC2CCCO2)c2nc3ccccc3nc12 (centres undefined)	Hep lipid drop 51 | Lipid drop inh inactive | AML12 tox img inactive | AML12 tox conf inactive
COc1ccc(C(=O)CC(c2ccc3c(c2)OCO3)c2c(O)c3ccccc3oc2=O)cc1OC (centres undefined)	none (no result: NS3 helicase inh, core dimer inh, Hep lipid drop)
CCn1nc(-c2cccs2)nc2c(=O)n(C)c(=O)nc1-2	TbMetRS inhib 22 (no result: NS3 helicase inh, core dimer inh, Hep lipid drop)
COc1ccc(/C=C2/C(=O)N(Cc3ccco3)C(=O)N(C(C)C)C2=O)cc1	none
Nc1cc(Cl)c2nonc2c1[N+](=O)[O-]	Hep lipid drop 113 | Lipid drop inh inactive | AML12 tox img inactive
CN1C(=O)/C(=C/c2cccn2-c2ccc3ccccc3c2)C(=O)NC1=S	core dimer inh 65
O=[N+]([O-])c1ccc(C(=Nc2ccccc2)N2CC2)cc1	none (no result: NS3 helicase inh, core dimer inh, Hep lipid drop)
CC(C)N1CCOC(c2ccc(O)c(O)c2)C1 (centres undefined)	none (no result: NS3 helicase inh, core dimer inh, Hep lipid drop)
CC(C)n1c(=O)c(C=Nc2ccc(Cl)cc2)c(O)n(Cc2ccco2)c1=O	NS3 helicase inh 47 (no result: TbMetRS inhib)
CCOc1ccc(-n2c(-c3cccs3)nc3ccccc3c2=O)cc1	none
COc1cc2c(cc1OC)C1C(=O)c3ccc4c(c3OC1CO2)CC(C(C)C)O4 (centres undefined)	none (no result: NS3 helicase inh, core dimer inh, Hep lipid drop)
CC(=O)OC(C)(C)/C=C/C(=O)[C@](C)(O)[C@H]1[C@H](O)C[C@@]2(C)[C@@H]3CC=C4[C@H](C[C@H](O)C(=O)C4(C)C)[C@]3(C)C(=O)C[C@]12C	Hep lipid drop 137 (no result: core dimer inh)
CC(=O)OC(C)(C)/C=C/C(=O)C(C)(O)C1C(O)CC2(C)C3CC=C4C(CC(O)C(=O)C4(C)C)C3(C)C(=O)CC12C (centres undefined)	none (no result: NS3 helicase inh, core dimer inh, Hep lipid drop)
COC(=O)C1=C(c2ccc(C(C)=O)cc2)C[C@@H]2CC[C@H]1N2C(=O)NCc1ccco1	none (no result: NS3 helicase inh, core dimer inh, Hep lipid drop)
CC(C)N1C(=O)/C(=C/C=C/c2ccco2)C(=O)N(Cc2ccco2)C1=O	core dimer inh 63 (no result: Hep lipid drop)
O=C1NC(=S)NC(=O)C1=Cc1ccc2c(c1)CCN2CCCCl	core dimer inh 65

Compound activity (PubChem BioAssay)
